According to article PMC8693849 (RSC Advances, 2021):
In brackets after ≈: the same amount, converted by molar mass.

What was measured:
[1] = tested on: K. pneumoniae (MDR clinical isolate); experiment: Zone of inhibition against MDR clinical isolate; type: cell-based; settings: for zone of inhibition at 15 µg/mL: Klebsiella pneumoniae, read-out: Diameter of zone inhibition; for Diameter of zone inhibition: MDR K. pneumoniae clinical isolate, 15 μg mL^−1
S. aureus (ATCC 25923) = experiment: Agar diffusion method, zone of inhibition; type: cell-based, Staphylococcus aureus; settings: for zone of inhibition at 10 µg/mL / zone of inhibition at 15 µg/mL: Staphylococcus aureus, ATCC25923, 24 h, read-out: Diameter of zone inhibition; for Diameter of zone inhibition: S. aureus (ATCC 25923), 15 μg mL^−1, 24 h, average of triplicate
Procedure, shortened: (§1)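 Bacterial strains were tested by agar diffusion on nutrient agar (peptone 5 and meat extract 3 g L⁻¹ in distilled water, pH 7.0, 2% agar, autoclaved 121 °C for 20 min). Each test compound (1 mg) was dissolved in 1 mL DMSO and made up to 10 mL with sterile water (100 μg mL⁻¹ stock). The solution was placed in the agar, and inhibition zones were measured after 24 h incubation. Values are the mean of triplicate readings.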

C. albicans = experiment: Agar diffusion method, zone of inhibition; type: cell-based, Candida albicans; settings: for zone of inhibition at 10 µg/mL / zone of inhibition at 15 µg/mL: Candida albicans, 24 h, read-out: Diameter of zone inhibition; for Diameter of zone inhibition: C. albicans, average of triplicate
Procedure, shortened: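 For agar diffusion against C. albicans, each test compound (1 mg) was dissolved in 1 mL DMSO and diluted to 10 mL with sterile water (100 μg mL⁻¹ stock). The solution was placed in the agar, and the inhibition zone diameter was read after 24 h. Values are the average of triplicate readings.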

S. pyogenes (ATCC 19615) = experiment: Agar diffusion method, zone of inhibition; type: cell-based, Streptococcus pyogenes; settings: Streptococcus pyogenes, ATCC19615, 24 h, read-out: Diameter of zone inhibition
[2] = tested on: MRSA1 (methicillin resistant S. aureus); experiment: Zone of inhibition against MDR clinical isolate; type: cell-based; settings: for zone of inhibition at 15 µg/mL: Staphylococcus aureus, read-out: Diameter of zone inhibition; for Diameter of zone inhibition: MRSA1 clinical isolate, 15 μg mL^−1
Gram-negative bacteria = experiment: Agar diffusion method; type: cell-based, P. phaseolicola (GSPB 2828) and P. fluorescens (S 97); settings: summary of Table 1
Procedure, shortened: as §1

Gram-positive bacteria = experiment: Agar diffusion method; type: cell-based, S. aureus (ATCC 25923) and S. pyogenes (ATCC 19615); settings: summary of Table 1
Procedure, shortened: as §1

P. fluorescens (S 97) = experiment: Agar diffusion method, zone of inhibition; type: cell-based, Pseudomonas fluorescens; settings: for Diameter of zone inhibition: P. fluorescens (S 97), average of triplicate; for zone of inhibition at 10 µg/mL / zone of inhibition at 15 µg/mL: Pseudomonas fluorescens, 24 h, read-out: Diameter of zone inhibition
Procedure, shortened: as §1

[3] = tested on: MRSA1 (methicillin resistant S. aureus); experiment: Minimal inhibitory concentration; type: cell-based
Procedure, shortened: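 Broth microdilution against MDR clinical isolates: 80 μl Mueller–Hinton broth plus 20 μl tween 80 received 100 μl test compound, then two-fold serial dilution. Each well was inoculated with 100 μl of 0.5 McFarland suspension ([…]) and incubated covered at 35 ± 2 °C for 24 h. MIC is the lowest concentration inhibiting growth.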

[4] = tested on: P. phaseolicola (GSPB 2828); experiment: Agar diffusion method, zone of inhibition; type: cell-based, Pseudomonas phaseolicola; settings: for Diameter of zone inhibition: P. phaseolicola (GSPB 2828), 15 μg mL^−1, 24 h, average of triplicate; for zone of inhibition at 15 µg/mL / zone of inhibition at 10 µg/mL: Pseudomonas, 24 h, read-out: Diameter of zone inhibition
Procedure, shortened: as §1

[5] = MRSA1 clinical isolate, Table 2

Molecule	zone of inhibition at 15 µg/mL [1]	zone of inhibition at 10 µg/mL (S. aureus (ATCC 25923))	zone of inhibition at 15 µg/mL (S. aureus (ATCC 25923))	zone of inhibition at 10 µg/mL (C. albicans)	zone of inhibition at 15 µg/mL (C. albicans)	zone of inhibition at 15 µg/mL (S. pyogenes (ATCC 19615))	zone of inhibition at 15 µg/mL [2]	Activity against Gram-negative bacteria (Gram-negative bacteria)	Activity against Gram-positive bacteria (Gram-positive bacteria)	zone of inhibition at 10 µg/mL (P. fluorescens (S 97))	zone of inhibition at 15 µg/mL (P. fluorescens (S 97))	zone of inhibition at 10 µg/mL (S. pyogenes (ATCC 19615))	zone of inhibition at 15 µg/mL [4]	zone of inhibition at 10 µg/mL [4]	also measured
CCOC(=O)C1=C(C)N2NC(C)(c3ccccc3O)N(C(C)C(=O)O)C2=NC1c1ccc(Cl)cc1 (centres unmarked) [Compound 3b, 2-(5-(4-Chlorophenyl)-6-(ethoxycarbonyl)-2-(2-hydroxyphenyl)-2,7-dimethyl-1,2-dihydro-[1,2,4]triazolo[1,5-a]pyrimidin-3(5H)-yl)propanoic acid]	27 mm	12 mm	25 mm	10 mm	12 mm	24 mm	12 mm	active	–	–	–	–	–	–	–
2-(5-(4-Chlorophenyl)-6-cyano-2-(2-hydroxyphenyl)-7-imino-2-methyl-1,2-dihydro-[1,2,4]triazolo[1,5-a]pyrimidin-3(7H)-yl)-3-(1H-indol-3-yl)propanoic acid [Compound 8d]	–	–	–	–	–	–	–	–	active	–	–	–	–	–	Diameter of zone inhibition [1]: 10 mm; Diameter of zone inhibition (S. aureus (ATCC 25923)): 29 mm; Diameter of zone inhibition (P. fluorescens (S 97); 10 μg mL^−1, 24 h): 12 mm; Diameter of zone inhibition (P. fluorescens (S 97); 15 μg mL^−1, 24 h): 22 mm; Diameter of zone inhibition (C. albicans; 10 μg mL^−1, 24 h): 6 mm; Diameter of zone inhibition (C. albicans; 15 μg mL^−1, 24 h): 7 mm; MIC [3, 5]: 50 µg/mL; Diameter of zone inhibition [4]: 24 mm; Diameter of zone inhibition [2]: 25 mm
CC(C(=O)O)N1C2=NC(c3ccc(Cl)cc3)c3c([nH]c(=O)[nH]c3=O)N2NC1(C)c1ccccc1O (centres unmarked) [Compound 5, 2-(5-(4-Chlorophenyl)-2-(2-hydroxyphenyl)-2-methyl-6,8-dioxo-1,2,6,7,8,9-hexahydropyrimido[5,4-e][1,2,4]triazolo[1,5-a]pyrimidin-3(5H)-yl)propanoic acid]	23 mm	–	26 mm	7 mm	9 mm	25 mm	8 mm	active	–	15 mm	28 mm	11 mm	30 mm	–	–
2-(5-(4-Chlorophenyl)-6-cyano-2-(2-hydroxyphenyl)-7-imino-1,2-dihydro-[1,2,4]triazolo[1,5-a]pyrimidin-3(7H)-yl)-3-(1H-indol-3-yl)propanoic acid [Compound 8c]	–	–	–	–	–	–	–	–	active	–	–	–	–	–	Diameter of zone inhibition [1]: 12 mm; Diameter of zone inhibition (S. aureus (ATCC 25923)): 30 mm; Diameter of zone inhibition (P. fluorescens (S 97); 10 μg mL^−1, 24 h): 13 mm; Diameter of zone inhibition (P. fluorescens (S 97); 15 μg mL^−1, 24 h): 23 mm; Diameter of zone inhibition (C. albicans; 10 μg mL^−1, 24 h): 8 mm; Diameter of zone inhibition (C. albicans; 15 μg mL^−1, 24 h): 11 mm; MIC [3, 5]: 50 µg/mL; Diameter of zone inhibition [4]: 24 mm; Diameter of zone inhibition [2]: 28 mm
CC(C(=O)O)N1C2=NC(c3ccc(Cl)cc3)C3=C(CCCC3=O)N2NC1(C)c1ccccc1O (centres unmarked) [Compound 6, 2-(5-(4-Chlorophenyl)-2-(2-hydroxyphenyl)-2-methyl-6-oxo-1,2,6,7,8,9-hexahydro-[1,2,4]triazolo[1,5-a]quinazolin-3(5H)-yl)propanoic acid]	22 mm	15 mm	25 mm	7 mm	8 mm	24 mm	10 mm	active	–	19 mm	–	10 mm	29 mm	–	–
Clc1ccccc1C(c1ccccc1)(c1ccccc1)n1ccnc1 [Clotrimazole, reference compound]	–	–	–	36 mm	44 mm	–	–	–	–	–	–	–	–	–	–
CC(C(=O)O)N1C2=NC(c3ccc(Cl)cc3)C3=C(CC(C)(C)CC3=O)N2NC1(C)c1ccccc1O (centres unmarked) [Compound 7, 2-(5-(4-Chlorophenyl)-2-(2-hydroxyphenyl)-2,8,8-trimethyl-6-oxo-1,2,6,7,8,9-hexahydro-[1,2,4]triazolo[1,5-a]quinazolin-3(5H)-yl)propanoic acid]	20 mm	15 mm	23 mm	10 mm	11 mm	20 mm	8 mm	active	–	–	–	12 mm	–	19 mm	–
CC(=O)C1=C(C)N2NC(c3ccccc3O)N(C(C)C(=O)O)C2=NC1c1ccc(Cl)cc1 (centres unmarked) [Compound 2a, 2-(6-Acetyl-5-(4-chlorophenyl)-2-(2-hydroxyphenyl)-7-methyl-1,2-dihydro-[1,2,4]triazolo[1,5-a]pyrimidin-3(5H)-yl)propanoic acid]	–	10 mm	16 mm	–	–	–	–	–	–	16 mm	–	12 mm	–	–	–
O=C(N[C@H](CO)[C@H](O)c1ccc([N+](=O)[O-])cc1)C(Cl)Cl [Chloramphenicol, reference compound]	–	–	–	–	–	–	–	–	–	30 mm	30 mm	–	25 mm	25 mm	–
CC(=O)OCC1=C(C(=O)O)N2C(=O)[C@@H](NC(=O)Cc3cccs3)[C@H]2SC1 [Cephalothin, reference compound]	–	28 mm	28 mm	–	–	30 mm	–	–	–	–	–	30 mm	–	–	–
CC(=O)C1=C(C)N2NC(c3ccccc3O)N(C(Cc3c[nH]c4ccccc34)C(=O)O)C2=NC1c1ccc(Cl)cc1 (centres unmarked) [Compound 2c, 2-(6-Acetyl-5-(4-chlorophenyl)-2-(2-hydroxyphenyl)-7-methyl-1,2-dihydro-[1,2,4]triazolo[1,5-a]pyrimidin-3(5H)-yl)-3-(1H-indol-3-yl)propanoic acid]	8 mm	–	–	6 mm	9 mm	–	26 mm	–	active	12 mm	22 mm	–	23 mm	11 mm	MIC ([3]; MRSA1, Table 4): 25 µg/mL (≈ 43.9 µM); SI (selectivity index, CC50/MIC) ([3]; MRSA1 vs VERO cells): 10; MIC ([3]; Staphylococcus aureus): 25 µg/mL (≈ 43.9 µM)
CCOC(=O)C1=C(C)N2NC(C)(c3ccccc3O)N(C(Cc3c[nH]c4ccccc34)C(=O)O)C2=NC1c1ccc(Cl)cc1 (centres unmarked) [Compound 3d, 2-(5-(4-Chlorophenyl)-6-(ethoxycarbonyl)-2-(2-hydroxyphenyl)-2,7-dimethyl-1,2-dihydro-[1,2,4]triazolo[1,5-a]pyrimidin-3(5H)-yl)-3-(1H-indol-3-yl)propanoic acid]	6 mm	–	–	9 mm	10 mm	–	6 mm	–	active	10 mm	–	–	23 mm	11 mm	–
CC(=O)C1=C(C)N2NC(C)(c3ccccc3O)N(C(C)C(=O)O)C2=NC1c1ccc(Cl)cc1 (centres unmarked) [Compound 2b, 2-(6-Acetyl-5-(4-chlorophenyl)-2-(2-hydroxyphenyl)-2,7-dimethyl-1,2-dihydro-[1,2,4]triazolo[1,5-a]pyrimidin-3(5H)-yl)propanoic acid]	25 mm	12 mm	–	6 mm	8 mm	–	8 mm	active	–	15 mm	29 mm	10 mm	–	16 mm	–
